Laboratory results from PubChem BioAssay AID504418 (Johns Hopkins Ion Channel Center, 2011).
Calls of active or inactive are those of the source.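 The calls were made as follows: active = compound raising or lowering KCNQ1 potassium channel current, with its KCNE1 partner, at some dose, giving a dose response curve; inactive = no effect at any dose or no curve.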

Molecular target: Potassium voltage-gated channel subfamily KQT member 1 (Homo sapiens) + Potassium voltage-gated channel subfamily E member 1 (Homo sapiens) (UniProt P15382+P51787)
Assay: KCNQ1/KCNE1 channel modulation by KCNQ2 openers, dose response, selectivity assay for KCNQ2 activator project, Tl flux, KCNQ1/E1-expressing cells (AID 504418)
Details: FluxOR thallium flux; series mostly up to 30 µM; potentiation: at the top concentration
How it was run: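 System: CHO-KCNQ1/KCNE1 cells; Reagent: K2SO4 and Tl2SO4 stimulus, 12.5 mM each as 5x stock; Times: FluxOR dye loading 90 min, compound exposure 20 min, room temperature; Technique: kinetic FluxOR thallium-flux fluorescence, 110 s reading after stimulus; Control set: vehicle wells with stimulus, blank wells without stimulus.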

Chain of Potassium voltage-gated channel subfamily KQT member 1 (Homo sapiens) + Potassium voltage-gated channel subfamily E member 1 (Homo sapiens) (O88943 whole entry, looked up): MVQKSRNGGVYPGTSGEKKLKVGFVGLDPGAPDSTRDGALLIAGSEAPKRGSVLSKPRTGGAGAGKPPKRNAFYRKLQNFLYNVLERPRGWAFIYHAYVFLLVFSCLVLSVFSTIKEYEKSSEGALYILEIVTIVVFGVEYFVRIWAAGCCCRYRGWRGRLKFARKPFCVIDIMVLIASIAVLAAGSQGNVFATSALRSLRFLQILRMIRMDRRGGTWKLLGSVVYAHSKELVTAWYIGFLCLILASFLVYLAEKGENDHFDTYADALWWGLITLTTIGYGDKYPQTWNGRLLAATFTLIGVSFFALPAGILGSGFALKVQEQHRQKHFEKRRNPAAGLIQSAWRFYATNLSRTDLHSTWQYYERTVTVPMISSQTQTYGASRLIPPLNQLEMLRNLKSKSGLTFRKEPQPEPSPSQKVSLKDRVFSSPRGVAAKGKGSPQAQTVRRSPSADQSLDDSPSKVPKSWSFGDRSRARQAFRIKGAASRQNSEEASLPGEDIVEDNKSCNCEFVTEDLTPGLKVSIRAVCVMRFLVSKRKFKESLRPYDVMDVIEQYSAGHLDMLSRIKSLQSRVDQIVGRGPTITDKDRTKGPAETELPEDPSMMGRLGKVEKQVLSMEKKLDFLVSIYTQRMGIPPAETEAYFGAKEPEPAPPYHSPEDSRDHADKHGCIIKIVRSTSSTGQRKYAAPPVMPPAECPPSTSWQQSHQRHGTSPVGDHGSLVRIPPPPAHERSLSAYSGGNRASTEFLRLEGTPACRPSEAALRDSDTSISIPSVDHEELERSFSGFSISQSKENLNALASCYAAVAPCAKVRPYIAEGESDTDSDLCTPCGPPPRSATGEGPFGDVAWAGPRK
Chain of Potassium voltage-gated channel subfamily KQT member 1 (Homo sapiens) + Potassium voltage-gated channel subfamily E member 1 (Homo sapiens) (P51787 whole entry, looked up): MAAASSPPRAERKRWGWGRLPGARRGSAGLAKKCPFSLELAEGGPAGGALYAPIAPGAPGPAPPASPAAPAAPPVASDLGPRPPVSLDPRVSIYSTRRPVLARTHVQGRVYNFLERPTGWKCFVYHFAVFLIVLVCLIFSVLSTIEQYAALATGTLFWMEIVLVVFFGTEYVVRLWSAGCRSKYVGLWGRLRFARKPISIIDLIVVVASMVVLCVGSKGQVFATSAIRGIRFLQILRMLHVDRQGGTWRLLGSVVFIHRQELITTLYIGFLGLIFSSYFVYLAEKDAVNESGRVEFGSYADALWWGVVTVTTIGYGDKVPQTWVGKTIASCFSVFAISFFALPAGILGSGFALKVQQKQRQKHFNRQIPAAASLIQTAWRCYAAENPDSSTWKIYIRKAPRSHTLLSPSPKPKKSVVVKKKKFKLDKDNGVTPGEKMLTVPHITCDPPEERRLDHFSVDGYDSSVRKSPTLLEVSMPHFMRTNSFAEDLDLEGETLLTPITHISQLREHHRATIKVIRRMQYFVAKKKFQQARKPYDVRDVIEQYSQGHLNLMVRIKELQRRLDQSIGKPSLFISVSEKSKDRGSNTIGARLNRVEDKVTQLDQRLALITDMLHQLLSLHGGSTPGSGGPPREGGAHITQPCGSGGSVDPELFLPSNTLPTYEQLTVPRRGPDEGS

potentiation, inactive:
Cc1cc(C)c(NC(=O)C2CC3CCC2C3)c(C)c1 (stereo not given) -11.1
Cc1cccc(C)c1NC(=O)C1CC2CCC1C2 (stereo not given) -3.24
CCCCC(=O)Nc1c(C)cc(C)cc1Cl 21.8
Cc1ccc(C)c(NC(=O)C2CC3CCC2C3)c1 (stereo not given) 6.85
Cc1cc(C)c(NC(=O)CC(C)(C)C)c(Cl)c1 0.12
